The results in this text go back to ChEMBL document CHEMBL5230083, “Novel 2, 5-diketopiperazine derivatives as potent selective histone deacetylase 6 inhibitors: Rational design, synthesis and antiproliferative activity” (Eur J Med Chem, 2020).

For one test, the system named is SN12C. Nature of the test: Antiproliferative activity against human SN12C cells assessed as cell growth at 10 uM incubated for 48 hrs by SRB assay relative to control. The format is functional. The conditions noted are these: read-out: Activity. The procedure, abridged:
(§1)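 NCI-60 single-dose screen: compounds tested at 10 μM, and growth percent of each cell line calculated. The full method follows the NCI DTP protocol.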

The next test deals with EKVX. In words: Antiproliferative activity against human EKVX cells assessed as cell growth at 10 uM incubated for 48 hrs by SRB assay relative to control. The conditions noted are these: read-out: Activity. It counts as functional. The procedure, abridged:
(§2)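 Single-concentration screen at 10 μM run by NCI on its NCI-60 human tumour panel (blood, lung, colon, CNS, melanoma, ovary, kidney, prostate, breast), following the NCI-60 published methodology. Read-out is growth percent relative to untreated cells.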

For the next test, the system named is HCT-15. In words: Antiproliferative activity against human HCT-15 cells assessed as cell growth at 10 uM incubated for 48 hrs by SRB assay relative to control. The conditions noted are these: read-out: Activity. It counts as functional. In outline: as §2
(The SRB assay estimates cell density from bound dye.)

Another test deals with HT-29. Nature of the test: Antiproliferative activity against human HT-29 cells assessed as cell growth at 10 uM incubated for 48 hrs by SRB assay relative to control. The format is functional. The conditions noted are these: read-out: Activity. The procedure, abridged: as §2
The subject of a further test is SF-539. In words: Antiproliferative activity against human SF-539 cells assessed as cell growth at 10 uM incubated for 48 hrs by SRB assay relative to control. It counts as functional. The conditions noted are these: read-out: Activity. In outline:
as §2

A further test deals with BT-549. Nature of the test: Antiproliferative activity against human BT-549 cells assessed as cell growth at 10 uM incubated for 48 hrs by SRB assay relative to control. The conditions noted are these: read-out: Activity. The format is functional. The procedure, abridged: as §2
A further test has as its system KM12. In words: Antiproliferative activity against human KM12 cells assessed as cell growth at 10 uM incubated for 48 hrs by SRB assay relative to control. Conditions: read-out: Activity. The format is functional. In outline:
as §2

Another test has as its system TK-10. Nature of the test: Antiproliferative activity against human TK-10 cells assessed as cell growth at 10 uM incubated for 48 hrs by SRB assay relative to control. The conditions noted are these: read-out: Activity. The format is functional. The procedure, abridged: as §1
A further test deals with UACC-62. Nature of the test: Antiproliferative activity against human UACC-62 cells assessed as cell growth at 10 uM incubated for 48 hrs by SRB assay relative to control. The format is functional. Conditions: read-out: Activity. In outline:
as §1

The test system of another test is SK-MEL-28. Nature of the test: Antiproliferative activity against human SK-MEL-28 cells assessed as cell growth at 10 uM incubated for 48 hrs by SRB assay relative to control. The conditions noted are these: read-out: Activity. The format is functional. In outline: as §2
In another test the test system is SR. Nature of the test: Antiproliferative activity against human SR cells assessed as cell growth at 10 uM incubated for 48 hrs by SRB assay relative to control. The format is functional. The conditions noted are these: read-out: Activity. In outline:
as §1

In the next test the test system is SNB-75. In words: Antiproliferative activity against human SNB-75 cells assessed as cell growth at 10 uM incubated for 48 hrs by SRB assay relative to control. The format is functional. Conditions: read-out: Activity. In outline: as §1
The next test has as its system RXF 393. Nature of the test: Antiproliferative activity against human RXF 393 cells assessed as cell growth at 10 uM incubated for 48 hrs by SRB assay relative to control. The format is functional. Conditions: read-out: Activity. The procedure, abridged:
as §2

In test [1] the test system is RPMI-8226. Nature of the test: Antiproliferative activity against human RPMI-8226 cells assessed as cell growth at 10 uM incubated for 48 hrs by SRB assay relative to control. It counts as functional. Conditions: read-out: Activity. The procedure, abridged: as §2
The test system of a further test is SK-OV-3. Nature of the test: Antiproliferative activity against human SK-OV-3 cells assessed as cell growth at 10 uM incubated for 48 hrs by SRB assay relative to control. Conditions: read-out: Activity. It counts as functional. In outline: as §1
In a further test the test system is MCF7. In words: Antiproliferative activity against human MCF7 cells assessed as cell growth at 10 uM incubated for 48 hrs by SRB assay relative to control. It counts as functional. Conditions: read-out: Activity. In outline:
as §2

For the next test, the system named is UACC-257. Nature of the test: Antiproliferative activity against human UACC-257 cells assessed as cell growth at 10 uM incubated for 48 hrs by SRB assay relative to control. The format is functional. The conditions noted are these: read-out: Activity. In outline: as §1
For a further test, the system named is HCC 2998. In words: Antiproliferative activity against human HCC 2998 cells assessed as cell growth at 10 uM incubated for 48 hrs by SRB assay relative to control. Conditions: read-out: Activity. It counts as functional. In outline: as §2
In a further test the test system is NCI-H460. Nature of the test: Antiproliferative activity against human NCI-H460 cells assessed as cell growth at 10 uM incubated for 48 hrs by SRB assay relative to control. It counts as functional. The conditions noted are these: read-out: Activity. The procedure, abridged:
as §2

The target in test [2] is T1, Protein deacetylase HDAC6 (Homo sapiens, UniProt Q9UBN7).
T1 sequence (Q9UBN7 whole entry): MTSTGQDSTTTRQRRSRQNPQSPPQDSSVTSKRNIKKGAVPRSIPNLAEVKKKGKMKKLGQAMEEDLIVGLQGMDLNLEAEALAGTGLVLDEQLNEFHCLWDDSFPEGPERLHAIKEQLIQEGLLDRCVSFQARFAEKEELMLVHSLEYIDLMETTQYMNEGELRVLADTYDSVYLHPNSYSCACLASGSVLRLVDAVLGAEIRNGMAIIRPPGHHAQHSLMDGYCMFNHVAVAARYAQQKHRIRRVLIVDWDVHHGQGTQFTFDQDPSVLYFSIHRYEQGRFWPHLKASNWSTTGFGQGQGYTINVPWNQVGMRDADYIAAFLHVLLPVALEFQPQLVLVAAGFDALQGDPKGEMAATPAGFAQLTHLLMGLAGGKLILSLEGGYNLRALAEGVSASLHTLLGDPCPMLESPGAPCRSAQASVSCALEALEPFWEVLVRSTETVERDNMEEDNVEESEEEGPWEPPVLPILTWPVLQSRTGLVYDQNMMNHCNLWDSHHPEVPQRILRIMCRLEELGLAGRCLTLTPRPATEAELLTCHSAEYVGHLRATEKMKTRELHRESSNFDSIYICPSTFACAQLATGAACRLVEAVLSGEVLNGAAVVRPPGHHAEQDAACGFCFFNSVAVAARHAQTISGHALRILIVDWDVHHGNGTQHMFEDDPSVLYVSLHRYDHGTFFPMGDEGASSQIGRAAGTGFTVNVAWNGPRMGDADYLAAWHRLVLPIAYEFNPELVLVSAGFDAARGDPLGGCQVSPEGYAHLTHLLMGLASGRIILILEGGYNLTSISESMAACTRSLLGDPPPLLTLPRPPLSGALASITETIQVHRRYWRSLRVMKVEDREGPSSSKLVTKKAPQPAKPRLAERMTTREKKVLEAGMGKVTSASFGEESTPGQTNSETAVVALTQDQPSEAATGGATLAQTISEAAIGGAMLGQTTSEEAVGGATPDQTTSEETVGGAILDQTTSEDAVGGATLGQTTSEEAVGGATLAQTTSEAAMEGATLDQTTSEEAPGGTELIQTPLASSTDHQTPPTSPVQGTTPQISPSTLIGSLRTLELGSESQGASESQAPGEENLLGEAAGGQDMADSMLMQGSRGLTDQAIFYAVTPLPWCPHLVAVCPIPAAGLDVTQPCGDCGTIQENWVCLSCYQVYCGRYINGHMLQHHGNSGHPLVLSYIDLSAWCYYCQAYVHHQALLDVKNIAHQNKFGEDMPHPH
In words: Inhibition of HDAC6 (unknown origin) using Fluor de lys as substrate by fluorescence based analysis.

A further test concerns LOX IMVI. In words: Antiproliferative activity against human LOX IMVI cells assessed as cell growth at 10 uM incubated for 48 hrs by SRB assay relative to control. It counts as functional. The conditions noted are these: read-out: Activity. In outline: as §2
The test system of test [3] is RPMI-8226. Nature of the test: cells. The format is functional, cell-based. The conditions noted are these: Homo sapiens, RPMI-8226, 72 h.
Another test relates to CCRF-CEM. In words: Antiproliferative activity against human CCRF-CEM cells assessed as cell growth at 10 uM incubated for 48 hrs by SRB assay relative to control. It counts as functional. The conditions noted are these: read-out: Activity. The procedure, abridged:
as §2

As a reminder, the IC50 is the midpoint of a concentration-inhibition curve. Low values mean inhibition by little substance, high ones a need for much substance. `O=C(NO)c1ccc(CN2CC(=O)N(Cc3ccccc3)[C@H](Cc3ccccc3)C2=O)cc1`: the growth at 10 µM with SN12C was 96.6%; in the test with EKVX, 88.2%; in the test with HCT-15, 74.3%; in the test with HT-29, 87.9%; in the test on SF-539 it was 87.3%; with BT-549, 103%. In addition, the growth at 10 µM in the test on KM12 came out at 86.9%; in the test on TK-10 it was 88.1%; in the test with UACC-62, 87.5%; with SK-MEL-28, 95.4%; in the test on SR it was 63.5%; in the test on SNB-75, 69.4%. In addition, the growth at 10 µM was 86% in the test with RXF 393; 58.6% in the test on RPMI-8226 [1]; 90.4% with SK-OV-3; 82.9% in the test with MCF7; 69.3% in the test on UACC-257; 85.9% in the test on HCC 2998. For the same compound, the growth at 10 µM with NCI-H460 came out at 81.6%; in the test on LOX IMVI, 93.2%; in the test on CCRF-CEM, 72%. In addition, the figures for the IC50 (in [2]; in the test with RPMI-8226 [3]) were 0.00983 µM and 11.7 µM, respectively.

On to `O=C1CN(Cc2ccc(C(=O)NO)cc2)C(=O)[C@@H](Cc2c[nH]c3ccccc23)N1`, for which the growth at 10 µM amounted to 100% in the test with SN12C; 106% in the test with EKVX; 103% in the test on HCT-15; 104% in the test with HT-29; 107% in the test with SF-539; 98.2% with BT-549. Besides, the growth at 10 µM with KM12 turned out to be 102%; in the test with TK-10, 103%; in the test on UACC-62, 95.5%; with SK-MEL-28, 110%; in the test with SR, 115%; with SNB-75, 94.5%. Also, the growth at 10 µM with RXF 393 worked out at 105%; in the test with RPMI-8226 [1] it was 104%; with SK-OV-3, 96.5%; in the test with MCF7, 96.7%; in the test on UACC-257 it was 96.1%; in the test on HCC 2998, 103%. The growth at 10 µM in the test on NCI-H460 stood at 104%; with LOX IMVI, 106%; in the test on CCRF-CEM it was 103%. Besides, the IC50 is 0.00073 µM in test [2] and 33.2 µM with RPMI-8226 [3].
